The text below walks through data of publication PMC12591034 (RSC Advances, 2025).

Holding throughout (format): cell-based
The test system of data set [1] is MCF-7 (breast) carcinoma cells. Kind of data set: Cytotoxicity, SRB assay, MCF-7. Conditions: Homo sapiens, MCF7, read-out: IC50 Cytotoxicity MCF-7. An outline of the steps:
(§1)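 Sulforhodamine B (SRB) cytotoxicity assay on human A549 lung, Hep-G2 liver and MCF-7 breast carcinoma cells, run alongside non-cancer HEK-293A embryonic kidney cells. Results are given as mean ± SD from three independent experiments. IC50 was estimated by curve fitting.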
For orientation: The SRB assay estimates cell density from bound dye.

Data set [2] relates to A549 (lung) carcinoma cells. Kind of data set: Cytotoxicity, SRB assay, A549. As to conditions: Homo sapiens, A549, read-out: IC50 Cytotoxicity A549. The gist of the method: as §1
Data set [3] deals with Hep-G2 (liver) carcinoma cells. Kind of data set: Cytotoxicity, SRB assay, Hep-G2. Conditions: Homo sapiens, HepG2, read-out: IC50 Cytotoxicity Hep-G2. The gist of the method:
as §1

In data set [4] the test system is NO production in LPS-stimulated RAW 264.7 macrophage cells. In words: Inhibition of NO production in LPS-stimulated RAW 264.7 cells. Conditions: Mus musculus, RAW264.7, read-out: IC50 Inhibition of NO-production. An outline of the steps:
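RAW 264.7 murine macrophages were stimulated with LPS. NO release was measured as nitrite in the culture medium by the Griess reaction. Results are given as mean ± SD from three independent experiments. IC50 was estimated by curve fitting.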

The nature of data set [5]: Cytotoxicity, SRB assay, HEK-293A. Conditions: human, HEK-293A embryonic kidney cells (normal cells).
In data set [6] the test system is A549, Hep-G2, and MCF-7 human cancer cell lines. Kind of data set: Cytotoxicity, SRB assay, stated across the cancer cell lines. As to conditions: tested cell lines. An outline of the steps:
as §1

A word on the IC50: it is the concentration needed to halve the response being measured. On to `C[C@H]1C(=O)CC[C@@H]2[C@]1(C)CC[C@H]1[C@@]2(C)CC[C@@]2(C)[C@@H]3CC(C)(C)CC[C@]3(C)CC[C@]12C` [Compound 5, friedelin], for which the IC50 in data set [1], in data set [2], in data set [3] and in data set [4] was over 100 µM each time.

Turning to `COC(=O)c1c(C)cc(O)c(C=O)c1O` [Compound 17, methyl haematommate], the IC50 was 70.7 ± 4.44 µM in data set [5]; 99.3 ± 6.83 µM in data set [1]; over 100 µM in data set [2]; 80.7 ± 3.59 µM in data set [3]; over 100 µM in data set [4]. Also, the “cytotoxic activity in words” value in data set [6] is recorded as “weakly active”.

For the compound `Cc1c2ccncc2c(C)c2c1[nH]c1ccccc12` [Ellipticine, reference compound], the IC50 in data set [5] came to 1.34 ± 0.08 µM; in data set [1], 1.54 ± 0.04 µM; in data set [2] it was 1.71 ± 0.08 µM; in data set [3] it was 1.42 ± 0.08 µM.

With `C[C@H]1C(=O)CC[C@@H]2[C@]1(C)CC[C@H]1[C@@]2(C)CC[C@@]2(C)[C@@H]3CC(C)(C)CC[C@]3(CO)CC[C@]12C` [Compound 7, canophyllol], the IC50 in data set [5] is 30.1 ± 1.25 µM; in data set [1], 27.4 ± 1.19 µM; in data set [2], 39.3 ± 1.29 µM; in data set [3] it was 22.4 ± 1.01 µM; in data set [4], 79.9 ± 1.37 µM.
